Measurements from ChEMBL document CHEMBL5360543, “Designed multiple ligands for the treatment of type 2 diabetes mellitus and its complications: Discovery of (5-arylidene-4-oxo-2-thioxothiazolidin-3-yl)alkanoic acids active as novel dual-targeted PTP1B/AKR1B1 inhibitors” (Eur J Med Chem, 2023).
pIC50, pKi: −log10 of the molar value. Activity calls are given as the source filed them. No cut-off for these calls is given here.

target: T1, Aldo-keto reductase family 1 member B1 (Homo sapiens, UniProt P15121); experiment: Inhibition of human recombinant AKR1B1 expressed in Escherichia coli BL21(DE3)pLysS using L-idose as substrate by NADPH oxidation based absorbance analysis; details: not given

SMILES | pIC50
O=C(O)CCN1C(=O)/C(=C/c2cccc(OCCCCc3ccccc3)c2)SC1=S | 5.68
O=C(O)CCN1C(=O)/C(=C/c2cccc(OCCCOc3ccccc3)c2)SC1=S | 5.68
O=C(O)CN1C(=O)/C(=C/c2ccc(OCCCc3ccccc3)cc2)SC1=S | 6.59

target: T2, Tyrosine-protein phosphatase non-receptor type 1 (Homo sapiens, UniProt P18031); experiment: Inhibition of N-terminal polyHis-tagged human PTP1B1 (1 to 303 residues) expressed in Escherichia coli BL21(DE3)pLysS using pNPP as substrate by spectrophotometric analysis; details: not given
T2 sequence (P18031 whole entry): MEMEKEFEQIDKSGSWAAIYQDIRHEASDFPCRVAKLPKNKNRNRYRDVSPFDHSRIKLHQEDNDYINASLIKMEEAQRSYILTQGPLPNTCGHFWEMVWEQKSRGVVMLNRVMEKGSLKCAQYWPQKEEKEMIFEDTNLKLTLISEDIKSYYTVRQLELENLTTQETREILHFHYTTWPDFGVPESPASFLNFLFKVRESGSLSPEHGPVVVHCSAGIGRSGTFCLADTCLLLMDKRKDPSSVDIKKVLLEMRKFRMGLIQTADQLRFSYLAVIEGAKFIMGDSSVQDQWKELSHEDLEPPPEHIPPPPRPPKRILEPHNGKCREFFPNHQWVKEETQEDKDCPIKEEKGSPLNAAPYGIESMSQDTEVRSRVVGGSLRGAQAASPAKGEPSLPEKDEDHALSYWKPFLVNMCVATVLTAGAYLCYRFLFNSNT
Outline: (§1)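 His-tagged human PTP1B (1–303) from E. coli BL21(DE3)pLysS, assayed in 0.075 M β,β-dimethylglutarate pH 7.0 with 1 mM EDTA, 0.1 mM DTT and pNPP. Reaction stopped with 0.1 M KOH; p-nitrophenol read at 400 nm. IC50 from 15–16 inhibitor concentrations in triplicate, normalized to control, fitted by nonlinear regression. Single-point residual activity at 5 µM.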

SMILES | pIC50
O=C(O)CCN1C(=O)/C(=C/c2cccc(OCCCCc3ccccc3)c2)SC1=S | 5.49

target: T3, Tyrosine-protein phosphatase non-receptor type 1 (Homo sapiens) (UniProt P18031); experiment: Inhibition of N-terminal polyHis-tagged human PTP1B1 (1 to 303 residues) expressed in Escherichia coli BL21(DE3)pLysS assessed as enzyme residual activity using pNPP as substrate at 5 uM by spectrophotometric analysis; details: not given; outline: as §1
T3 sequence (whole entry): T2 sequence (P18031 whole entry)

SMILES | Activity [%]
O=C(O)CCN1C(=O)/C(=C/c2cccc(OCCCOc3ccccc3)c2)SC1=S | 77
O=C(O)CN1C(=O)/C(=C/c2ccc(OCCCc3ccccc3)cc2)SC1=S | 79

target: T4, Tyrosine-protein phosphatase non-receptor type 2 (Homo sapiens, UniProt P17706); experiment: Inhibition of N-terminal polyHis-tagged human recombinant TC-PTPb (1 to 415 residues) expressed in Escherichia coli BL21(DE3)pLysS; details: not given
T4 sequence (P17706 whole entry): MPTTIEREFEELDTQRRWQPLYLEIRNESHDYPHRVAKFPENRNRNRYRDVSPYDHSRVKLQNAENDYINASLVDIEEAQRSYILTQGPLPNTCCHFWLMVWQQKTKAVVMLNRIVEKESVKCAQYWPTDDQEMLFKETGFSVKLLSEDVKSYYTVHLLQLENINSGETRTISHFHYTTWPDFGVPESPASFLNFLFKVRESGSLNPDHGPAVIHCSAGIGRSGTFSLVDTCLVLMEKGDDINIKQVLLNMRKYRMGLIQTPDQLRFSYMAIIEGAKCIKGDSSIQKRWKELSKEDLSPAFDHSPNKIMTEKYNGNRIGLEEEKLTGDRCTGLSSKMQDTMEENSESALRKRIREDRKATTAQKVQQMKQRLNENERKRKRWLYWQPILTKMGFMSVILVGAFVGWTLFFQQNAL

SMILES | pIC50
O=C(O)CCN1C(=O)/C(=C/c2cccc(OCCCCc3ccccc3)c2)SC1=S | 4.59

species on record: Homo sapiens; experiment: Selectivity index, ratio of IC50 for inhibition of N-terminal polyHis-tagged human recombinant TC-PTPb (1 to 415 residues) expressed in Escherichia coli BL21(DE3)pLysS to IC50 for inhibition of N-terminal polyHis-tagged human PTP1B1 (1 to 303 residues) expressed in Escherichia coli BL21(DE3)pLysS; details: not given

SMILES | Ratio IC50
O=C(O)CCN1C(=O)/C(=C/c2cccc(OCCCCc3ccccc3)c2)SC1=S | 8

target: T3, Tyrosine-protein phosphatase non-receptor type 1 (Homo sapiens); experiment: Reversible inhibition of N-terminal polyHis-tagged human PTP1B1 (1 to 303 residues) expressed in Escherichia coli BL21(DE3)pLysS using pNPP as substrate pretreated with enzyme for 60 mins followed by 400-fold dilution with buffer containing substrate and measured after 15 mins by spectrophotometric analysis; details: time 75.0 min
Outline: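 PTP1B incubated 60 min at 37 °C with saturating inhibitor, then diluted 400-fold into assay buffer containing 2.5 mM pNPP. Stopped after 15 min with 0.2 M KOH; absorbance read at 400 nm. Normalized to enzyme diluted with DMSO; mean ± SEM (n = 3).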

SMILES | inhibition
O=C(O)CCN1C(=O)/C(=C/c2cccc(OCCCCc3ccccc3)c2)SC1=S | Active

target: T1, Aldo-keto reductase family 1 member B1; experiment: Reversible inhibition of human recombinant AKR1B1 expressed in Escherichia coli BL21(DE3)pLysS assessed as recovery of enzyme activity using L-idose as substrate measured after extensive dialysis by NADPH oxidation based absorbance analysis; parameters: scale not given: the % may be the effect or the level left; details: not given

SMILES | Activity [%]
O=C(O)CCN1C(=O)/C(=C/c2cccc(OCCCCc3ccccc3)c2)SC1=S | > 90

target: T2, Tyrosine-protein phosphatase non-receptor type 1; experiment: Mixed non-competitive inhibition of N-terminal polyHis-tagged human PTP1B1 (1 to 303 residues) expressed in Escherichia coli BL21(DE3)pLysS assessed as apparent dissociation constant for EI complex using pNPP as substrate by Lineweaver-Burk plot analysis; details: not given
Outline: (§2)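 PTP1B initial pNPP hydrolysis rates measured at seven pNPP concentrations (0.5–25 mM) and at least three inhibitor concentrations, in triplicate. Data fitted to Michaelis–Menten; KM and Vmax dependence on inhibitor analysed by Lineweaver–Burk plots.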

SMILES | pKi
O=C(O)CCN1C(=O)/C(=C/c2cccc(OCCCCc3ccccc3)c2)SC1=S | 6.05

target: T2, Tyrosine-protein phosphatase non-receptor type 1; experiment: Mixed non-competitive inhibition of N-terminal polyHis-tagged human PTP1B1 (1 to 303 residues) expressed in Escherichia coli BL21(DE3)pLysS assessed as apparent dissociation constant for ESI complex using pNPP as substrate by Lineweaver-Burk plot analysis; details: not given; outline: as §2

SMILES | pKi
O=C(O)CCN1C(=O)/C(=C/c2cccc(OCCCCc3ccccc3)c2)SC1=S | 5.18

target: T1, Aldo-keto reductase family 1 member B1; experiment: Mixed non-competitive inhibition of human recombinant AKR1B1 expressed in Escherichia coli BL21(DE3)pLysS assessed as apparent dissociation constant for EI complex using L-idose as substrate by secondary plot analysis; details: not given
Outline: (§3)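 AKR1B1 rates measured at varied L-idose concentrations with and without several inhibitor concentrations, then Lineweaver–Burk analysis. […] Tight binders fitted with the Morrison equation, KM for L-idose taken as 3.8 mM. At least three independent experiments.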

SMILES | pKi
O=C(O)CCN1C(=O)/C(=C/c2cccc(OCCCCc3ccccc3)c2)SC1=S | 5.40

target: T1, Aldo-keto reductase family 1 member B1; experiment: Mixed non-competitive inhibition of human recombinant AKR1B1 expressed in Escherichia coli BL21(DE3)pLysS assessed as apparent dissociation constant for ESI complex using L-idose as substrate by secondary plot analysis; details: not given; outline: as §3

SMILES | pKi
O=C(O)CCN1C(=O)/C(=C/c2cccc(OCCCCc3ccccc3)c2)SC1=S | 5.96

target: T1, Aldo-keto reductase family 1 member B1; experiment: Ratio of Ki for human recombinant AKR1B1 expressed in Escherichia coli BL21(DE3)pLysS assessed as apparent dissociation constant for EI complex to Ki for human recombinant AKR1B1 expressed in Escherichia coli BL21(DE3)pLysS assessed as apparent dissociation constant for ESI complex; details: not given; outline: as §3

SMILES | Ratio Ki
O=C(O)CCN1C(=O)/C(=C/c2cccc(OCCCCc3ccccc3)c2)SC1=S | 2

test system: C2C12; experiment: Cytotoxicity against mouse C2C12 cells assessed as reduction in cell viability at 20 uM incubated for 24 hrs by MTT assay; format: toxicity, cell-based; details: c2c12, 24 h
Outline: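 C2C12 myoblasts were differentiated for 96 h in DMEM with 2% horse serum, then held 24 h in complete medium with 20 µM compound, DMSO vehicle as control. MTT 0.5 mg/mL was added, cells lysed in DMSO, absorbance read, and values normalized to vehicle. Quadruplicate, mean ± SD (n = 4).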

SMILES | Activity
O=C(O)CCN1C(=O)/C(=C/c2cccc(OCCCCc3ccccc3)c2)SC1=S | Non-Toxic

target: T5, Tyrosine-protein phosphatase non-receptor type 1 (Mus musculus) (UniProt P35821); experiment: Inhibition of PTP1B in mouse C2C12 cells assessed as increase in Akt phosphorylation by measuring increase in ratio of pAkt to Akt at 20 uM treated for 15 mins by western blot analysis; format: cell-based; details: not given
T5 sequence (whole entry): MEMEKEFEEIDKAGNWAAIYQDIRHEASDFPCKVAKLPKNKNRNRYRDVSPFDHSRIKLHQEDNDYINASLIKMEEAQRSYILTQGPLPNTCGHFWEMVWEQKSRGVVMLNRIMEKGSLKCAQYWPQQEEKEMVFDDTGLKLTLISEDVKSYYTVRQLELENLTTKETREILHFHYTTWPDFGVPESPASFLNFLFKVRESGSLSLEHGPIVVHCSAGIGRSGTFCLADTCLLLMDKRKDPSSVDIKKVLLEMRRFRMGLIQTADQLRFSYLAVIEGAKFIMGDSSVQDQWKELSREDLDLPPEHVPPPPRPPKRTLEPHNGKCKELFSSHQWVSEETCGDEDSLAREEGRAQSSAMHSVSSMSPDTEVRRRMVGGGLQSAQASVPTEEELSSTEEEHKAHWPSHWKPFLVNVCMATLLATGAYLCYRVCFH
Outline: (§4)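 C2C12 cells starved 24 h, then given 10 nM insulin, 20 µM compound, or both, for 15 min. Washed in cold PBS, lysed in 1X Laemmli buffer, run on SDS-PAGE, blotted to PVDF. Probed with antibodies to phospho-Akt and total Akt, with actin as loading control. Bands quantified; triplicate, mean ± SD (n = 3).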

SMILES | inhibition
O=C(O)CCN1C(=O)/C(=C/c2cccc(OCCCCc3ccccc3)c2)SC1=S | Active

target: T5, Tyrosine-protein phosphatase non-receptor type 1 (Mus musculus); experiment: Inhibition of PTP1B in mouse C2C12 cells assessed as potentiation of insulin-induced Akt phosphorylation by measuring increase in ratio of pAkt to Akt at 20 uM treated for 15 mins in presence of insulin by western blot analysis; format: cell-based; details: not given; outline: as §4

SMILES | inhibition
O=C(O)CCN1C(=O)/C(=C/c2cccc(OCCCCc3ccccc3)c2)SC1=S | Active

test system: C2C12; experiment: Insulin-mimetic activity in mouse C2C12 cells assessed as stimulation of 2-NBDG uptake at 20 uM pretreated with compound for 15 mins followed by 2-NBDG addition and measured after 3 hrs by flow cytometry; format: functional, cell-based; details: time 195.0 min
Outline: (§5)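 C2C12 cells serum-starved 24 h, then 15 min with 10 nM insulin, 20 µM compound, or both. Washed, then 3 h in starvation medium containing 40 µM 2-NBDG. Trypsinized, washed, and fluorescence measured by flow cytometry. Quadruplicate; mean fluorescence ± SD.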

SMILES | Activity
O=C(O)CCN1C(=O)/C(=C/c2cccc(OCCCCc3ccccc3)c2)SC1=S | Active

test system: C2C12; experiment: Insulin-mimetic activity in mouse C2C12 cells assessed as stimulation of 2-NBDG uptake at 20 uM pretreated with compound and insulin for 15 mins followed by 2-NBDG addition and measured after 3 hrs by flow cytometry; format: functional, cell-based; details: time 195.0 min; outline: as §5

SMILES | Activity
O=C(O)CCN1C(=O)/C(=C/c2cccc(OCCCCc3ccccc3)c2)SC1=S | Active

test system: C2C12; experiment: Effect on total Akt protein expression in mouse C2C12 cells at 20 uM incubated for 15 mins by SDS-PAGE analysis; format: functional, cell-based; details: not given; outline: as §4

SMILES | Activity
O=C(O)CCN1C(=O)/C(=C/c2cccc(OCCCCc3ccccc3)c2)SC1=S | inactive

test system: C2C12; experiment: Effect on total Akt protein expression in mouse C2C12 cells at 20 uM incubated for 15 mins in presence of insulin by SDS-PAGE analysis; format: functional, cell-based; details: not given; outline: as §4

SMILES | Activity
O=C(O)CCN1C(=O)/C(=C/c2cccc(OCCCCc3ccccc3)c2)SC1=S | inactive
